Data from ChEMBL document CHEMBL1155356, “Design, synthesis, and structure-activity relationship of novel orally efficacious pyrazole/sulfonamide based dihydroquinoline gamma-secretase inhibitors” (Bioorg Med Chem Lett, 2009).

Tests used:
[1] = Metabolic stability in mouse liver microsomes at 2 uM after 30 mins in presence of 1 mM UDPGA; assay type: ADME, Microsome; settings: read-out: Stability
Outline: (§1)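 Glucuronidation stability: 2 µM compound incubated 30 min at 37 °C in phosphate buffer with liver microsomes (0.5 mg protein), 1 mM UDPGA, 100 mM MgCl2 and 25 µg/mL alamethicin. Read-out is percent parent compound remaining. Human or mouse microsomes per line.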

Mus musculus [2] = test: Reduction of cortical abeta40 level in FVB mouse at 3 mg/kg, po after 3 hrs; assay type: functional; set-up: scale not given: the % may be the effect or the level left
[3] = Metabolic stability in human liver microsomes at 2 uM after 30 mins in presence of 1 mM UDPGA; assay type: ADME, Microsome; settings: read-out: Stability; outline: as §1
[4] = Oxidative metabolic stability in mouse liver microsomes at 1 uM after 30 mins in presence of 1 mM NADPH; assay type: ADME, Microsome; settings: liver microsomes, read-out: Stability
Outline: (§2)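 Oxidative stability: compound at 1 µM incubated 30 min at 37 °C in phosphate buffer with liver microsomes (0.5 mg/ml protein) plus 1 mM NADPH. Percent parent remaining reported. Human or mouse microsomes per line.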

Gamma-secretase = test: Inhibition of Gamma-secretase in human IMR-32 cells after 2 hrs by ELISA assay; assay type: cell-based
Outline: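 γ-Secretase came from IMR-32 cell membranes, and compound was first diluted in DMSO. Reaction at 37 °C was started with MBPC-125 Swedish substrate, run for 2 h, then stopped with SDS. Cleaved substrate was measured by Aβ40-specific ELISA. Values are means of three experiments.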

[5] = Solubility in HBSS buffer at 20 mM at pH 7.4 after 1 hr; assay type: physicochemical
Outline: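 20 mM DMSO stocks serially diluted in DMSO, then diluted 1:200 into HBSS pH 7.4. After 1 h incubation, plates read on a solubility scanner.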

[6] = Oxidative metabolic stability in human liver microsomes at 1 uM after 30 mins in presence of 1 mM NADPH; assay type: ADME, Microsome; settings: liver microsomes, read-out: Stability; outline: as §2
[7] = Apparent permeability from apical to basolateral side in MDCK2 cells at 5 uM after 120 mins; assay type: ADME, cell-based, Canis lupus familiaris, MDCK-II; settings: dog, MDCK
Outline: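 Compound at 5 µM in mHBSS pH 7.4 applied to MDCK II cell monolayers for 120 min at 37 °C. Apical and basolateral chambers sampled and analysed by LC/MS/MS.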

Mus musculus [8] = test: Reduction of cortical abeta40 level in FVB mouse at 30 mg/kg, po after 3 hrs; assay type: functional; set-up: scale not given: the % may be the effect or the level left

Question: What does the source list for `C[C@@H]1c2c[nH]nc2-c2cc(F)ccc2N1S(=O)(=O)c1ccc(Cl)cc1`?
Answer: remaining at 0.5 h, 2 µM [1]: 91%; Activity (Mus musculus [2]): 7%; remaining at 0.5 h, 2 µM [3]: 77%; remaining at 0.5 h, 1 µM [4]: 7%; IC50 (Gamma-secretase): 0.62 nM; solubility at 1 h [5]: > 100 µM; remaining at 0.5 h, 1 µM [6]: 1%; Papp A→B at 2 h, 5 µM [7]: 19.8 ×10⁻⁶ cm/s; Activity (Mus musculus [8]): 37%
